Drawing on ChEMBL document CHEMBL3351933, “Indimicins A-E, Bisindole Alkaloids from the Deep-Sea-Derived Streptomyces sp. SCSIO 03032” (J Nat Prod, 2014), this text covers MIC, IC50 and inhibition for 7 molecules.

The source made the active and inactive calls.

The subject of experiment [1] is Escherichia coli. Nature of the experiment: Antimicrobial activity against Escherichia coli ATCC 25922 by the broth microdilution method. Type of experiment: functional. A general note: Broth dilution looks for growth in wells or tubes with falling amounts of substance.
The test system of experiment [2] is Staphylococcus aureus. Nature of the experiment: Antimicrobial activity against Staphylococcus aureus ATCC 29213 by the broth microdilution method. Type of experiment: functional.
Experiment [3] deals with Bacillus thuringiensis. The experiment in a line: Antimicrobial activity against Bacillus thuringiensis SCSIO BT01 by the broth microdilution method. Type of experiment: functional.
For experiment [4], the system named is Bacillus subtilis. Nature of the experiment: Antimicrobial activity against Bacillus subtilis SCSIO BS01 by the broth microdilution method. Type of experiment: functional.
In experiment [5] the test system is Candida albicans. Nature of the experiment: Antimicrobial activity against Candida albicans ATCC10231 by the broth microdilution method. Type of experiment: functional.
Experiment [6] relates to MCF7. The experiment in a line: Cytotoxicity against human MCF7 cells by SRB assay. Type of experiment: functional, cell-based. The essentials: (§1)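 Sulforhodamine B (SRB) cytotoxicity assay, following an earlier published protocol, run in vitro against a four-line human tumor panel: HepG2 (hepatocellular liver carcinoma), MCF7 (breast adenocarcinoma), NCI-H460 (non-small-cell lung cancer) and SF268 (glioma). IC50 values reported in μM.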
A general note: Sulforhodamine B stains cellular protein and so reports cell mass.

Experiment [7] relates to NCI-H460. Nature of the experiment: Cytotoxicity against human NCI-H460 cells by SRB assay. Type of experiment: functional, cell-based. The method in brief: as §1
For experiment [8], the system named is HepG2. The experiment in a line: Cytotoxicity against human HepG2 cells by SRB assay. Type of experiment: functional, cell-based. The essentials:
as §1

Usually MIC stands for the smallest concentration in the dilution series that meets the test's criterion for growth inhibition. Read a low MIC as greater potency. As usually defined, the IC50 is the concentration that inhibits the measured activity by half. Lower therefore signals greater potency in that assay.

For the molecule `CN1C[C@](C)(c2cn(C)cc2-c2c[nH]c3ccc(Cl)cc23)c2cc(Cl)ccc21`, the MIC in experiment [1], in experiment [2], in experiment [3], in experiment [4] and in experiment [5] was above 128 mg/L in each case. In experiment [6], this molecule gave an IC50 above 10 µM. In addition, the inhibition result in experiment [7] and in experiment [8] was “inactive” each time.

Take `COC(=O)c1c(-c2c[nH]c3ccc(Cl)cc23)c(-c2c[nH]c3ccc(Cl)cc23)cn1C`: the MIC in experiment [1], in experiment [2], in experiment [3], in experiment [4] and in experiment [5] was above 128 mg/L in each case. In addition, the IC50 in experiment [6] is above 10 µM. The inhibition result in experiment [7] and in experiment [8] was “inactive” throughout.

Consider `COC(=O)c1c(-c2c[nH]c3ccc(Cl)cc23)c(-c2c[nH]c3ccc(Cl)cc23)c(C(=O)OC)n1C`, for which the MIC in experiment [1], in experiment [2], in experiment [3], in experiment [4] and in experiment [5] was above 128 mg/L throughout. For the same molecule, the 50% inhibitory concentration (IC50) in experiment [6] was above 10 µM. For the same molecule, the inhibition result in experiment [7] and in experiment [8] was “inactive” each time.

For `Cc1[nH]cc2c1-c1c([nH]c3ccc(Cl)cc13)[C@H]1N(C)c3ccc(Cl)cc3[C@@]21C`, the MIC in experiment [1], in experiment [2], in experiment [3], in experiment [4] and in experiment [5] was above 128 mg/L throughout. Also, in experiment [6], the IC50 was above 10 µM. Besides, the inhibition entry in experiment [7] and in experiment [8] was “inactive” each time.

Consider `CN1c2ccc(Cl)cc2[C@@]2(C)c3cn(C)cc3-c3c([nH]c4ccc(Cl)cc34)[C@@H]12`, for which the MIC in experiment [1], in experiment [2], in experiment [3], in experiment [4] and in experiment [5] was above 128 mg/L each time. This molecule displayed an IC50 in experiment [6] above 10 µM. Also, the inhibition entry in experiment [7] and in experiment [8] was “inactive” each time.

`Cc1c2c(cn1C)[C@]1(C)c3cc(Cl)ccc3N(C)[C@@H]1c1[nH]c3ccc(Cl)cc3c1-2`: the MIC in experiment [1], in experiment [2], in experiment [3], in experiment [4] and in experiment [5] was above 128 mg/L in each case. In experiment [6], this molecule showed an IC50 of 10 µM. The inhibition result in experiment [7] and in experiment [8] was “inactive” throughout.

In the case of `CN1c2ccc(Cl)cc2[C@@]2(C)c3c[nH]cc3-c3c([nH]c4ccc(Cl)cc34)[C@@H]12`, the MIC in experiment [1], in experiment [2], in experiment [3], in experiment [4] and in experiment [5] was above 128 mg/L each time. In experiment [6], this molecule gave an IC50 above 10 µM. Moreover, the inhibition entry in experiment [7] and in experiment [8] was “inactive” in each case.
